Assay outcomes (PubChem BioAssay)
EBI2 block = EBI2 (human) antagonism; EBI2 beta-arrestin recruitment, luminescence, 7a,25-OHC stimulated; inhibition, % at 5 µM; 0.81% of 360,000 active; AID 651636; in the data active = inhibition above about 38%;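 also: enzyme fragment complementation signal reports receptor beta-arrestin coupling in cells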
MC4R antag cAMP = antagonists of human melanocortin 4 receptor (MC4R); 0.48% of 360,000 active; MC4R-expressing cells, MTII-stimulated cAMP, LANCE TR-FRET; P32245; inhibition, % at 6.5 µM;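 active = inhibition above its plate's cutoff, the mean of tested wells on that plate plus 3 SD, cut at about 29% in these data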
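Assay system: U2OS-MC4R stable cell line; Also added: Melanotan II; Technique: Eu-cAMP/anti-cAMP TR-FRET, emission 671 nm; Times: 30-min compound, 1-h challenge, 1-h detection, room temperature.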
MC4R barr agon = activates human MC4R beta-arrestin recruitment | 0.98% of 360,000 active | P32245 | activation, % at 8.9 µM | U2OS MC4R beta-arrestin complementation, luminescence; percent of melanotan II response, DMSO zero | AID 540308;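 active = activation above a per-plate cutoff, the mean activation of sample wells on that plate plus 3 SD, cut at about 8% in these data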
m5-HT2A agonist = agonists of mouse serotonin 5-HT2A receptor (HTR2A) | P35363 | CHO-K1 mHTR2A beta-arrestin complementation, luminescence; percent of 30 µM serotonin response | activation, % at 7.6 µM | 0.66% of 360,000 active;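 active = activation above a run cutoff, the mean activation of all tested compounds plus 3 SD, cut at about 14% in these data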
OPRM1 ag = counter-screen for mouse HTR2A agonists: human mu opioid receptor agonists. shares compounds with m5-HT2A agonist. 5.3% of 2,300 active. U2OS OPRM1 beta-arrestin PathHunter, luminescence; DMSO 0%, DAMGO 9.3 µM 100%. activation, % at 9.3 µM;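 active = mean activation above the mean of DMSO-only wells plus 3 SD, cut at about 0.5% in these data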
Target sequence (P35372 whole entry, looked up): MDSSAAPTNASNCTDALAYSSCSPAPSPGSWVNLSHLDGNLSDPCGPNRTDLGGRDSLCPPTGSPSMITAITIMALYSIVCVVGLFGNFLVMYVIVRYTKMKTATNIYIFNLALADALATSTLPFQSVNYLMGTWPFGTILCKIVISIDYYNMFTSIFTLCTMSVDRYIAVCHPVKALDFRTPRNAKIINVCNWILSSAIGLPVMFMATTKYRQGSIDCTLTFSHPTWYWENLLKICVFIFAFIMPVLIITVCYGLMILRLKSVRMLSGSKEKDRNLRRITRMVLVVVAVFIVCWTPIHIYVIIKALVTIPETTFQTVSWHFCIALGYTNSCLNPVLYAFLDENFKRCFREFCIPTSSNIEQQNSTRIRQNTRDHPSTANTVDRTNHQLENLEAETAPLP
m5-HT2A ag conf = mouse HTR2A agonism confirmed. shares compounds with m5-HT2A agonist. CHO-K1 PathHunter beta-arrestin recruitment, luminescence; DMSO 0%, 30 µM serotonin 100%. activation, % at 7.6 µM. 19% of 2,300 active;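 active = mean activation across triplicates above the hit threshold derived in the original primary screen, cut at about 15% in these data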
Hits are given with their value; – = inactive; · = no result given. This is a sample that favours compounds with a hit; in the whole collection about 2.8% have one here.

SMILES | EBI2 block | MC4R antag cAMP | MC4R barr agon | m5-HT2A agonist | OPRM1 ag | m5-HT2A ag conf
C#CC1(O)CCC2C3CCc4cc(O)cc(C)c4C3CCC21C (configuration not stated) | – | – | – | – | · | ·
COc1ccc(CNCCC(c2ccc(OC(C)C)cc2)c2ccccc2OC)cc1OC (configuration not stated) | – | – | – | – | · | ·
COc1ccc(NC(=O)CSc2nc3ccccc3nc2N2CCCC2)cc1Cl | – | – | – | – | · | ·
O=C(N/N=C/c1ccccc1Cl)C1CC1 | – | – | – | 15 | – | –
CCOc1ccc(NC(=O)CCN2CCN(c3ccccc3OC)CC2)cc1 | – | – | – | – | · | ·
COC(=O)CCCC[C@@H]1O[C@H](CCc2ccccc2)Cc2[nH][nH]c(=O)c21 | – | · | · | – | · | ·
CCNc1nc(NCC)nc(N(C#N)C(C)C)n1 | – | – | – | 20.1 | – | –
CCCCCC(=O)N1C[C@H](n2cc(-c3ccc(F)cc3)nn2)[C@@H](O)C[C@@H]1c1ccc(C)cc1 | – | – | – | 23.2 | – | –
N#Cc1c(N)nc(SCC(=O)OCc2ccccc2)c(C#N)c1-c1ccco1 | – | – | – | – | · | ·
COc1ccc(Cc2nc3ccc(C(=O)N4CCCCC4CO)cc3o2)cc1OC (configuration not stated) | – | – | – | – | · | ·
CCC(C)Nc1nc(-c2cccc(OC)c2O)nc2ccccc12 (configuration not stated) | – | – | – | 59.2 | – | 33.5
COCCn1cnnc1SCC(=O)Nc1sc2c(c1C#N)CCC2 | – | – | – | 17.3 | – | –
O=C(Nc1ccc2c(c1)OCO2)c1c[nH]c(=O)n(-c2ccc(F)cc2)c1=O | – | – | – | 14.9 | – | –
O=C(CNC(=O)OCc1ccccc1)Nc1ccc(F)cc1 | – | – | – | – | · | ·
CC(C)(C)C1CCC(OCC(O)CN2CCN(c3ccccn3)CC2)CC1 (configuration not stated) | – | – | – | 17.9 | – | 93.9
COc1ccccc1-n1cc(-c2ccc(Br)cc2)[nH]c1=S | – | – | – | – | · | ·
COc1ccc(C)cc1NC(=O)c1ccc(CN2CCN(c3ccccc3)CC2)cc1 | – | – | – | 36 | – | 61
COc1cc([N+](=O)[O-])ccc1NC(=O)/C=C\C(=O)O | – | – | – | 22.5 | – | –
OC(COCc1cccs1)CN1CCN(c2ccccn2)CC1 (configuration not stated) | – | – | – | 19.7 | – | 80.2
CC(=O)NC(c1ccc(C)cc1)c1cc(Cl)c2cccnc2c1O (configuration not stated) | – | – | – | – | · | ·
Cc1cccc(C)c1C(O)c1ncc(-c2cccc(F)c2)[nH]1 (configuration not stated) | – | – | – | – | · | ·
CC(=O)n1cc([C@H]2C=C(C(=O)N3CCN(Cc4ccc5c(c4)OCO5)CC3)O[C@@H](OCc3ccc(CO)cc3)C2)c2ccccc21 | – | – | – | – | · | ·
COc1cc(-c2cnc3c(NC=O)cc(-c4ccccc4Cl)cn23)cc(OC)c1OC | – | – | – | – | · | ·
Cn1ncc([N+](=O)[O-])c1C(=O)Nc1ccccc1C#N | – | – | – | 16 | – | –
O=C(Cn1cc(C(F)(F)F)ccc1=O)Nc1ccc2c(c1)OCO2 | – | – | – | 17 | – | –
SMILES | EBI2 block | MC4R antag cAMP | MC4R barr agon | m5-HT2A agonist | OPRM1 ag | m5-HT2A ag conf
CC(C)=C[C@@H]1C[C@H](C)[C@H]2CC[C@H](C)c3c(O[C@@H]4O[C@@H](C)[C@@H](O)[C@@H](O)[C@@H]4O)c(O)c(C)c1c32 | – | – | – | – | · | ·
COc1cccc(-c2nc(NCC3CCCO3)c3ccccc3n2)c1O (configuration not stated) | – | – | – | 32.2 | – | 15.2
CCOC(=O)[C@]12CCC=C1N(Cc1ccc(Cl)cc1Cl)C(=O)[C@H](CC(=O)NCCc1ccccc1OC)C2 | – | · | · | – | · | ·
COc1ccc(S(=O)(=O)N2CCN(C(=O)CCOc3ccccc3)CC2)cc1OC | – | – | – | – | · | ·
CCc1nc2ccc(C(=O)NCc3ccc4c(c3)OCO4)cn2c1N(C)CCC(C)C | – | – | – | – | · | ·
CSc1ccccc1OCc1cc(C(=O)N2CCC(Oc3cccnc3)CC2)no1 | – | – | – | – | · | ·
CCN(C[C@H]1N[C@@](C)(C(=O)OC)[C@H]2C(=O)N(C)C(=O)[C@@H]12)C(=O)Nc1ccc(Cl)cc1 | – | – | – | 37 | – | –
COC(=O)C[C@H]1CC[C@@H](NC(=O)C2CC2)[C@@H](CO)O1 | – | · | · | 17.8 | – | –
Cc1nc(NC(=O)c2ccco2)sc1C(=O)O | – | – | – | 18.6 | – | –
CCOC(=O)CC1(NC(=O)c2cc(COc3cccc(OC)c3)on2)CCCCC1 | – | – | – | 15 | – | –
O=C(NCc1ccccc1)C1CCC(=O)N(CCN2CCOCC2)C1 (configuration not stated) | – | – | – | – | · | ·
Cn1c(=O)c2c(nc(Oc3ccccc3N)n2C)n(C)c1=O | – | – | – | 16 | – | –
COc1ccc(CCN2C(=O)c3cccc4c(C(=O)N5CCCCC5)ccc(c34)C2=O)cc1OC | – | – | – | – | · | ·
Cn1c(NCc2cccnc2)nc2cc(-c3ccc(C(=O)N4CCOCC4)cc3)sc2c1=O | – | – | – | – | · | ·
Cc1ccc(-c2nc3ccccc3s2)cc1NC(=S)NC(=O)c1ccccc1 | – | – | – | – | · | ·
CCOc1ccccc1NC(=O)CSc1nc2ccccc2nc1N1CCOCC1 | – | – | – | – | · | ·
CN1CCC(C(=O)C(=O)O)C1=O (configuration not stated) | – | – | – | – | · | ·
c1ccc(Nc2nc(N3CCCCC3)nc(N3CCNCC3)n2)cc1 | – | – | – | 54.7 | – | 31.1
CCN(C[C@H]1N[C@@](C)(C(=O)OC)[C@H]2C(=O)N(C)C(=O)[C@@H]12)C(=O)Nc1ccc(F)cc1 | – | – | – | – | · | ·
COCCN1C[C@@H](CO)O[C@@H](n2cnc3c(N(C)C)ncnc32)C1 | – | – | – | – | · | ·
CC(C)c1cc(C(=O)N2CCCC(Nc3ccc(F)cc3)C2)nc(N)n1 (configuration not stated) | – | – | – | 15.8 | – | –
Cc1cccc(C)c1OCC(=O)NNC(=S)NC(=O)C1CC1 | – | – | – | – | · | ·
Nc1ncnc2c1ncn2[C@@H]1O[C@H](CNC(=O)[C@@H](N)C2CCCCC2)[C@@H](O)[C@H]1O | – | – | – | – | · | ·
CC(=O)c1ccccc1C(=O)N1CCC(CCC(=O)NCc2ccc(F)cc2)CC1 | – | – | – | – | · | ·
Cc1cnc(NC(=O)C2(c3ccccc3)CC2)s1 | – | – | – | 20.6 | – | –
COc1ccc(NC(=O)CSc2nc3ccccc3c(=O)n2CCCN2CCCCC2)c(OC)c1 | – | – | – | 41.8 | – | 17.8
